According to ChEMBL document CHEMBL1781989, “Novel β-carboline-tripeptide conjugates attenuate mesenteric ischemia/reperfusion injury in the rat” (2011):
Non-standard residues stand in square brackets, D forms with d. Residues, ends and D or L forms follow the SMILES beside them. Tpi = O=C(O)[C@@H]1Cc2c([nH]c3ccccc23)CN1

Key:
[1] = system: Mus musculus; test: Analgesic activity in ICR mouse assessed as increase in pain threshold at 0.15 mmol/kg, po after 30 mins by tail flick method (reference value: 5.03 +/- 10.26 %); format: functional
[2] = system: Mus musculus; test: Analgesic activity in ICR mouse assessed as increase in pain threshold at 0.15 mmol/kg, po after 60 mins by tail flick method (reference value: 7.45 +/- 8.03 %); format: functional
[3] = system: Mus musculus; test: Analgesic activity in ICR mouse assessed as increase in pain threshold at 0.15 mmol/kg, po after 90 mins by tail flick method (reference value: 7.53 +/- 11.54 %); format: functional
[4] = system: Mus musculus; test: Analgesic activity in ICR mouse assessed as increase in pain threshold at 0.15 mmol/kg, po after 120 mins by tail flick method (reference value: 8.09 +/- 13.28 %); format: functional
[5] = system: Mus musculus; test: Analgesic activity in ICR mouse assessed as increase in pain threshold at 0.15 mmol/kg, po after 150 mins by tail flick method (reference value: 9.02 +/- 12.19 %); format: functional
[6] = system: Mus musculus; test: Analgesic activity in ICR mouse assessed as increase in pain threshold at 0.15 mmol/kg, po after 180 mins by tail flick method (reference value: 8.75 +/- 9.73 %); format: functional
[7] = system: Mus musculus; test: Antiinflammatory activity in ICR mouse assessed as inhibition of xylene-induced ear edema at 0.15 mmol/kg, po administered 30 mins before xylene challenge measured after 2 hrs relative to control; format: functional
Procedure, shortened: (§1)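 Male ICR mice (20 ± 2 g), randomised to test, vehicle (CMC) and aspirin (10 mg/kg oral) groups. Test agents given orally as CMC suspension. After 30 min, 0.03 mL xylene applied to both faces of the right ear, left ear as control. At 2 h mice were killed and 7 mm ear punches weighed. Edema is the right-minus-left weight, and inhibition is taken against vehicle.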

[8] = system: Mus musculus; test: Antiinflammatory activity in ICR mouse assessed as inhibition of xylene-induced ear edema at 0.10 mmol/kg, po administered 30 mins before xylene challenge measured after 2 hrs relative to control; format: functional; procedure, shortened: as §1
[9] = system: Mus musculus; test: Antiinflammatory activity in ICR mouse assessed as inhibition of xylene-induced ear edema at 0.05 mmol/kg, po administered 30 mins before xylene challenge measured after 2 hrs relative to control; format: functional; procedure, shortened: as §1
[10] = system: Mus musculus; test: Antiinflammatory activity in po dosed ICR mouse assessed as inhibition of xylene-induced ear edema administered 30 mins before xylene challenge measured after 2 hrs; format: functional, organism-based; procedure, shortened: as §1

Row | Structure (SMILES) | Activity [1] [%] | Activity [2] [%] | Activity [3] [%] | Activity [4] [%] | Activity [5] [%] | Activity [6] [%] | inhibition in vivo at 150 µmol/kg [7] [%] | inhibition in vivo at 100 µmol/kg [8] [%] | inhibition in vivo at 50 µmol/kg [9] [%] | inhibition [10]
1 | NC(=O)C[C@H](NC(=O)[C@@H]1Cc2c([nH]c3ccccc23)CN1)C(=O)N[C@@H](Cc1ccccc1)C(=O)N[C@@H](Cc1c[nH]c2ccccc12)C(=O)O (H-[Tpi]NFW-OH) | 21.24 | 45.23 | 34.56 | 39.25 | 22.12 | 19.45 | 55.8 |  |  | 
2 | O=C(O)[C@H](Cc1c[nH]c2ccccc12)NC(=O)[C@H](Cc1ccccc1)NC(=O)[C@H](Cc1c[nH]c2ccccc12)NC(=O)[C@@H]1Cc2c([nH]c3ccccc23)CN1 (H-[Tpi]WFW-OH) | 35.05 | 36.45 | 35.19 | 28.55 | 16.69 | 14.23 | 51.5 |  |  | 
3 | CC[C@H](C)[C@H](NC(=O)[C@@H]1Cc2c([nH]c3ccccc23)CN1)C(=O)N[C@@H](Cc1ccccc1)C(=O)N[C@@H](Cc1c[nH]c2ccccc12)C(=O)O (H-[Tpi]IFW-OH) | 33.01 | 38.01 | 41.23 | 27.32 | 15.25 | 16.13 | 56.4 |  |  | 
4 | CC(C)C[C@H](N)C(=O)N[C@@H](Cc1ccccc1)C(=O)N[C@@H](Cc1c[nH]c2ccccc12)C(=O)O (H-Leu-Phe-Trp-OH) | 25.38 | 28.79 | 20.13 | 18.92 | 9.77 | 7.98 |  |  |  | 
5 | O=C(O)[C@H](Cc1c[nH]c2ccccc12)NC(=O)[C@H](Cc1ccccc1)NC(=O)[C@H](Cc1cnc[nH]1)NC(=O)[C@@H]1Cc2c([nH]c3ccccc23)CN1 (H-[Tpi]HFW-OH) | 37.25 | 32.19 | 22.23 | 39.38 | 24.33 | 13.29 | 57.6 |  |  | 
6 | C[C@H](NC(=O)[C@@H]1Cc2c([nH]c3ccccc23)CN1)C(=O)N[C@@H](Cc1ccccc1)C(=O)N[C@@H](Cc1c[nH]c2ccccc12)C(=O)O (H-[Tpi]AFW-OH) | 37.58 | 48.23 | 46.48 | 42.03 | 28.79 | 19.22 | 52.7 | 44.8 | 32.6 | Dose-dependent effect
7 | C[C@@H](O)[C@H](NC(=O)[C@@H]1Cc2c([nH]c3ccccc23)CN1)C(=O)N[C@@H](Cc1ccccc1)C(=O)N[C@@H](Cc1c[nH]c2ccccc12)C(=O)O (H-[Tpi]TFW-OH) | 30.75 | 38.2 | 40.36 | 42.43 | 23.19 | 19.25 | 50.6 |  |  | 
8 | O=C(O)C[C@H](NC(=O)[C@@H]1Cc2c([nH]c3ccccc23)CN1)C(=O)N[C@@H](Cc1ccccc1)C(=O)N[C@@H](Cc1c[nH]c2ccccc12)C(=O)O (H-[Tpi]DFW-OH) | 22.17 | 28.12 | 34.55 | 40.67 | 13.54 | 18.77 | 40 |  |  | 
9 | O=C(CNC(=O)[C@@H]1Cc2c([nH]c3ccccc23)CN1)N[C@@H](Cc1ccccc1)C(=O)N[C@@H](Cc1c[nH]c2ccccc12)C(=O)O (H-[Tpi]GFW-OH) | 10.36 | 40.78 | 46.45 | 49.09 | 22.37 | 14.36 | 37.5 |  |  | 
10 | CC(C)[C@H](NC(=O)[C@@H]1Cc2c([nH]c3ccccc23)CN1)C(=O)N[C@@H](Cc1ccccc1)C(=O)N[C@@H](Cc1c[nH]c2ccccc12)C(=O)O (H-[Tpi]VFW-OH) | 39.47 | 45.77 | 47.36 | 35.79 | 25.88 | 16.03 | 43.6 |  |  | 
11 | O=C(O)[C@H](Cc1c[nH]c2ccccc12)NC(=O)[C@H](Cc1ccccc1)NC(=O)[C@H](Cc1ccc(O)cc1)NC(=O)[C@@H]1Cc2c([nH]c3ccccc23)CN1 (H-[Tpi]YFW-OH) | 35.75 | 41.18 | 43.23 | 30.25 | 28.87 | 20.94 | 50.9 | 32.9 | 16.2 | Dose-dependent effect
12 | NC(=O)CC[C@H](NC(=O)[C@@H]1Cc2c([nH]c3ccccc23)CN1)C(=O)N[C@@H](Cc1ccccc1)C(=O)N[C@@H](Cc1c[nH]c2ccccc12)C(=O)O (H-[Tpi]QFW-OH) | 41.83 | 47.33 | 51.25 | 32.33 | 18.32 | 22.45 | 42.4 |  |  | 
13 | O=C(O)[C@H](Cc1c[nH]c2ccccc12)NC(=O)[C@H](Cc1ccccc1)NC(=O)[C@H](Cc1ccccc1)NC(=O)[C@@H]1Cc2c([nH]c3ccccc23)CN1 (H-[Tpi]FFW-OH) | 31.34 | 37.2 | 40.56 | 45.46 | 21.12 | 15.32 | 48.2 |  |  | 
14 | O=C(O)CC[C@H](NC(=O)[C@@H]1Cc2c([nH]c3ccccc23)CN1)C(=O)N[C@@H](Cc1ccccc1)C(=O)N[C@@H](Cc1c[nH]c2ccccc12)C(=O)O (H-[Tpi]EFW-OH) | 18.24 | 17.23 | 29.25 | 39.23 | 12.25 | 12.32 | 28.4 |  |  | 
15 | O=C(O)[C@H](Cc1c[nH]c2ccccc12)NC(=O)[C@H](Cc1ccccc1)NC(=O)[C@@H]1CCCN1C(=O)[C@@H]1Cc2c([nH]c3ccccc23)CN1 (H-[Tpi]PFW-OH) | 23.17 | 49.74 | 21.35 | 18.79 | 25.05 | 15.68 | 47.3 |  |  | 
16 | O=C(O)[C@H](Cc1c[nH]c2ccccc12)NC(=O)[C@H](Cc1ccccc1)NC(=O)[C@H](CO)NC(=O)[C@@H]1Cc2c([nH]c3ccccc23)CN1 (H-[Tpi]SFW-OH) | 30.56 | 42.32 | 44.13 | 38.45 | 26.47 | 25.07 | 45.7 |  |  | 
17 | NCCCC[C@H](N)C(=O)N[C@@H](Cc1ccccc1)C(=O)N[C@@H](Cc1c[nH]c2ccccc12)C(=O)O (H-Lys-Phe-Trp-OH) | 20.16 | 25.43 | 23.47 | 20.14 | 11.23 | 8.41 |  |  |  | 
18 | CC(=O)Oc1ccccc1C(=O)O [ASPIRIN] | 32.85 | 38.45 | 41.23 | 33.24 | 30.41 | 21.72 |  |  |  | 
